Source: ChEMBL document CHEMBL1275556, “High prevalence of plasmid-mediated quinolone resistance genes qnr and aac(6')-Ib-cr in clinical isolates of Enterobacteriaceae from nine teaching hospitals in China” (2008)

Columns and labels:
Citrobacter freundii [1] = experiment: Antimicrobial activity against aac(6')-Ib-cr-positive Citrobacter freundii PU55 harboring GyrA T83I, ParC S80I mutant, wild-type GyrB, qnrA genes by agar dilution method; format: functional
Outline: (§1)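 MICs were determined by the CLSI agar dilution method (M7-A7) and interpreted against CLSI M100-S17 breakpoints.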

Klebsiella pneumoniae [2] = experiment: Antimicrobial activity against aac(6')-Ib-cr-positive Klebsiella pneumoniae WH99 harboring wild-type GyrA, ParC, GyrB and qnrB genes by agar dilution method; format: functional
Outline: (§2)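 MICs were determined on clinical isolates by CLSI agar dilution (M7-A7) and interpreted against CLSI M100-S17 breakpoints.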

Klebsiella pneumoniae [3] = experiment: Antimicrobial activity against aac(6')-Ib-cr-positive Klebsiella pneumoniae SY26 harboring GyrA S83I, ParC S80I mutant, wild-type GyrB and qnrB genes by agar dilution method; format: functional; outline: as §2
Escherichia coli [4] = experiment: Antimicrobial activity against aac(6')-Ib-cr-positive Escherichia coli FJ3T harboring wild-type GyrA, ParC, GyrB and qnrB genes by agar dilution method
Citrobacter freundii [5] = experiment: Antimicrobial activity against aac(6')-Ib-cr-positive Citrobacter freundii JN1T by agar dilution method; format: functional; outline: as §1
Escherichia coli [6] = experiment: Antimicrobial activity against aac(6')-Ib-cr-negative Escherichia coli PU12 harboring GyrA S83L mutant, wild-type GyrB, ParC and qnrS genes by agar dilution method; format: functional; outline: as §1
Klebsiella pneumoniae [7] = experiment: Antimicrobial activity against aac(6')-Ib-cr-negative Klebsiella pneumoniae SY22 harboring GyrA S83I, ParC S80I mutant, wild-type GyrB and qnrS genes by agar dilution method; format: functional; outline: as §1
Klebsiella pneumoniae [8] = experiment: Antimicrobial activity against aac(6')-Ib-cr-positive Klebsiella pneumoniae JN41T harboring qnrB gene by agar dilution method; format: functional
Outline: (§3)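 Transconjugants were made by conjugating a qnr/aac(6')-Ib-cr donor with azide-resistant E. coli J53. Selection used Trypticase soy agar with sodium azide 150 µg/ml and sulfamethoxazole 180 µg/ml. […] MICs were read by CLSI agar dilution (M7-A7) and interpreted per M100-S17.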

Klebsiella pneumoniae [9] = experiment: Antimicrobial activity against aac(6')-Ib-cr-positive Klebsiella pneumoniae JN132T harboring qnrB gene by agar dilution method; format: functional; outline: as §3
Klebsiella pneumoniae [10] = experiment: Antimicrobial activity against aac(6')-Ib-cr-positive Klebsiella pneumoniae JN132 harboring GyrA S83I, ParC S80I mutant, wild-type GyrB and qnrB genes by agar dilution method; format: functional; outline: as §2
Citrobacter freundii [11] = experiment: Antimicrobial activity against aac(6')-Ib-cr-negative Citrobacter freundii JN64T harboring qnrA gene by agar dilution method; format: functional; outline: as §1
Citrobacter freundii [12] = experiment: Antimicrobial activity against aac(6')-Ib-cr-positive Citrobacter freundii JS33 harboring GyrA T83I mutant, wild-type ParC, GyrB, qnrA and qnrB genes by agar dilution method; format: functional; outline: as §1
Escherichia coli [13] = experiment: Antimicrobial activity against aac(6')-Ib-cr-positive Escherichia coli FJ3 harboring GyrA S83L, ParC S80R mutant, wild-type GyrB and qnrB genes by agar dilution method; format: functional; outline: as §1
Klebsiella pneumoniae [14] = experiment: Antimicrobial activity against aac(6')-Ib-cr-positive Klebsiella pneumoniae JN41 harboring GyrA S83I, ParC S80I mutant, wild-type GyrB and qnrB genes by agar dilution method; format: functional; outline: as §2
Escherichia coli [15] = experiment: Antimicrobial activity against aac(6')-Ib-cr-negative Escherichia coli PU12T harboring wild-type GyrA, GyrB, ParC and qnrS genes by agar dilution method; format: functional; outline: as §1
Klebsiella pneumoniae [16] = experiment: Antimicrobial activity against aac(6')-Ib-cr-positive Klebsiella pneumoniae WH99T harboring qnrB gene by agar dilution method; format: functional; outline: as §3
Enterobacter cloacae [17] = experiment: Antimicrobial activity against aac(6')-Ib-cr-negative Enterobacter cloacae WH42 harboring wild-type GyrA, ParC, GyrB and qnrA genes by agar dilution method; format: functional
Citrobacter freundii [18] = experiment: Antimicrobial activity against aac(6')-Ib-cr-positive Citrobacter freundii TJ15 harboring GyrA T83I, ParC S80I mutant, wild-type GyrB, qnrB genes by agar dilution method; format: functional; outline: as §1
Citrobacter freundii [19] = experiment: Antimicrobial activity against aac(6')-Ib-cr-positive Citrobacter freundii PU55T harboring wild-type GyrA, ParC, GyrB and qnrA genes by agar dilution method
Enterobacter cloacae [20] = experiment: Antimicrobial activity against aac(6')-Ib-cr-negative Enterobacter cloacae GZ47T harboring qnrB gene by agar dilution method; format: functional
Enterobacter cloacae [21] = experiment: Antimicrobial activity against aac(6')-Ib-cr-negative Enterobacter cloacae FJ61 harboring GyrA S83I, GyrA D87A, ParC S80I mutant, wild-type GyrB and qnrS genes by agar dilution method; format: functional
Escherichia coli [22] = experiment: Antimicrobial activity against Escherichia coli J53 harboring wild-type GyrA, ParC, GyrB genes by agar dilution method
Enterobacter cloacae [23] = experiment: Antimicrobial activity against aac(6')-Ib-cr-negative Enterobacter cloacae FJ67 harboring […] and qnrS genes by agar dilution method; format: functional
Citrobacter freundii [24] = experiment: Antimicrobial activity against aac(6')-Ib-cr-positive Citrobacter freundii JN1 harboring GyrA T83I, ParC S80I mutant, wild-type GyrB and qnrA genes by agar dilution method; format: functional; outline: as §1
Enterobacter cloacae [25] = experiment: Antimicrobial activity against aac(6')-Ib-cr-positive Enterobacter cloacae FJ63 harboring GyrA S83I, GyrA D87A, ParC S80I mutant, wild-type GyrB and qnrS genes by agar dilution method; format: functional
Enterobacter cloacae [26] = experiment: Antimicrobial activity against aac(6')-Ib-cr-positive Enterobacter cloacae FJ63T harboring qnrS gene by agar dilution method; format: functional
Enterobacter cloacae [27] = experiment: Antimicrobial activity against aac(6')-Ib-cr-negative Enterobacter cloacae GZ51T harboring qnrA gene by agar dilution method; format: functional
Klebsiella pneumoniae [28] = experiment: Antimicrobial activity against aac(6')-Ib-cr-positive Klebsiella pneumoniae GZ40T harboring qnrB gene by agar dilution method
Citrobacter freundii [29] = experiment: Antimicrobial activity against aac(6')-Ib-cr-negative Citrobacter freundii JN64 harboring GyrA T83I, wild-type ParC, GyrB and qnrA genes by agar dilution method; format: functional; outline: as §1
Citrobacter freundii [30] = experiment: Antimicrobial activity against aac(6')-Ib-cr-positive Citrobacter freundii JS33T harboring qnrA gene by agar dilution method; format: functional; outline: as §1
Enterobacter cloacae [31] = experiment: Antimicrobial activity against aac(6')-Ib-cr-negative Enterobacter cloacae GZ51 harboring qnrA gene by agar dilution method; format: functional
Enterobacter cloacae [32] = experiment: Antimicrobial activity against aac(6')-Ib-cr-negative Enterobacter cloacae SH39 harboring GyrA S83I, ParC S80I mutant, wild-type GyrB and qnrA genes by agar dilution method; format: functional
Enterobacter cloacae [33] = experiment: Antimicrobial activity against aac(6')-Ib-cr-negative Enterobacter cloacae GZ47 harboring qnrB and qnrS genes by agar dilution method; format: functional
Citrobacter freundii [34] = experiment: Antimicrobial activity against aac(6')-Ib-cr-positive Citrobacter freundii TJ15T harboring wild-type GyrA, ParC, GyrB genes by agar dilution method; format: functional; outline: as §1
Klebsiella pneumoniae [35] = experiment: Antimicrobial activity against aac(6')-Ib-cr-positive Klebsiella pneumoniae GZ40 harboring GyrA S83I, ParC S80I mutant, wild-type GyrB and qnrB genes by agar dilution method; format: functional; outline: as §1
Enterobacter cloacae [36] = experiment: Antimicrobial activity against aac(6')-Ib-cr-negative Enterobacter cloacae FJ67T harboring qnrS gene by agar dilution method; format: functional
Klebsiella pneumoniae [37] = experiment: Antimicrobial activity against aac(6')-Ib-cr-negative Klebsiella pneumoniae SY22T harboring qnrS gene by agar dilution method; format: functional; outline: as §1
Klebsiella pneumoniae [38] = experiment: Antimicrobial activity against aac(6')-Ib-cr-positive Klebsiella pneumoniae SY26T harboring wild-type GyrA, ParC, GyrB and qnrB genes by agar dilution method; format: functional
Outline: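 Transconjugants were made by conjugating a qnr/aac(6')-Ib-cr donor with azide-resistant E. coli J53. MICs were read by CLSI agar dilution (M7-A7) and interpreted per M100-S17.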

Enterobacter cloacae [39] = experiment: Antimicrobial activity against aac(6')-Ib-cr-negative Enterobacter cloacae SH39T harboring qnrA gene by agar dilution method; format: functional
Enterobacter cloacae [40] = experiment: Antimicrobial activity against aac(6')-Ib-cr-negative Enterobacter cloacae WH42T harboring qnrA gene by agar dilution method; format: functional
Enterobacter cloacae [41] = experiment: Antimicrobial activity against aac(6')-Ib-cr-negative Enterobacter cloacae FJ61T harboring qnrS gene by agar dilution method; format: functional

Measured: MIC

CO/N=C(\C(=O)N[C@@H]1C(=O)N2C(C(=O)[O-])=C(C[N+]3(C)CCCC3)CS[C@H]12)c1csc(N)n1
2 µg/mL: Klebsiella pneumoniae [2] | Escherichia coli [6] | Klebsiella pneumoniae [9] | Klebsiella pneumoniae [10] | Klebsiella pneumoniae [14] | Escherichia coli [15]
4 µg/mL: Escherichia coli [4] | Citrobacter freundii [11]
0.25 µg/mL: Citrobacter freundii [12]
8 µg/mL: Escherichia coli [13]
1 µg/mL: Citrobacter freundii [1] | Citrobacter freundii [5] | Klebsiella pneumoniae [7] | Klebsiella pneumoniae [8] | Klebsiella pneumoniae [16]
0.5 µg/mL: Klebsiella pneumoniae [3]

NCC[C@H](O)C(=O)N[C@@H]1C[C@H](N)[C@@H](O[C@H]2O[C@H](CN)[C@@H](O)[C@H](O)[C@H]2O)[C@H](O)[C@H]1O[C@H]1O[C@H](CO)[C@@H](O)[C@H](N)[C@H]1O [AMIKACIN]
16 µg/mL: Enterobacter cloacae [17] | Enterobacter cloacae [36] | Enterobacter cloacae [40]
32 µg/mL: Enterobacter cloacae [23] | Klebsiella pneumoniae [38]
1 µg/mL: Enterobacter cloacae [20] | Escherichia coli [22] | Enterobacter cloacae [33]
8 µg/mL: Escherichia coli [6] | Klebsiella pneumoniae [35]
> 256 µg/mL: Enterobacter cloacae [25] | Enterobacter cloacae [27] | Citrobacter freundii [11] | Citrobacter freundii [29] | Enterobacter cloacae [31]
2 µg/mL: Klebsiella pneumoniae [2] | Escherichia coli [4] | Enterobacter cloacae [21] | Citrobacter freundii [5] | Klebsiella pneumoniae [7] | Enterobacter cloacae [32] | Klebsiella pneumoniae [37] | Enterobacter cloacae [39] | Enterobacter cloacae [41] | Klebsiella pneumoniae [16]
64 µg/mL: Klebsiella pneumoniae [3] | Klebsiella pneumoniae [9] | Klebsiella pneumoniae [10] | Enterobacter cloacae [26]
4 µg/mL: all other assays above

CC(C)(O/N=C(\C(=O)N[C@@H]1C(=O)N2C(C(=O)[O-])=C(C[n+]3ccccc3)CS[C@H]12)c1csc(N)n1)C(=O)O [CEFTAZIDIME]
32 µg/mL: Klebsiella pneumoniae [9] | Klebsiella pneumoniae [10] | Enterobacter cloacae [27]
16 µg/mL: Klebsiella pneumoniae [2] | Enterobacter cloacae [21] | Citrobacter freundii [12] | Klebsiella pneumoniae [38] | Enterobacter cloacae [40]
64 µg/mL: Citrobacter freundii [1] | Citrobacter freundii [24] | Citrobacter freundii [29] | Enterobacter cloacae [31]
1 µg/mL: Citrobacter freundii [5] | Klebsiella pneumoniae [8] | Klebsiella pneumoniae [37] | Escherichia coli [15]
128 µg/mL: Enterobacter cloacae [25] | Enterobacter cloacae [33]
256 µg/mL: Enterobacter cloacae [17] | Klebsiella pneumoniae [3] | Klebsiella pneumoniae [35]
2 µg/mL: Enterobacter cloacae [20] | Escherichia coli [4] | Citrobacter freundii [11] | Enterobacter cloacae [32] | Citrobacter freundii [34] | Klebsiella pneumoniae [14]
4 µg/mL: Citrobacter freundii [18] | Enterobacter cloacae [23] | Escherichia coli [6] | Klebsiella pneumoniae [7] | Enterobacter cloacae [26] | Enterobacter cloacae [36] | Escherichia coli [13] | Klebsiella pneumoniae [16]
